Source: ChEMBL document CHEMBL4251566 (Eur J Med Chem, 2018)

How the values were obtained:
Ramos [1] = test: Antiproliferative activity against human Ramos cells after 72 hrs by CCK-8 assay
Raji = test: Antiproliferative activity against human Raji cells after 72 hrs by CCK-8 assay; type: functional, cell-based
Outline: (§1)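 CCK-8 viability assay. Cells were seeded at 3000/well in RPMI-1640 with 10% FBS at 37 °C, 5% CO2, for 4 h before treatment. Exposure was 72 h at five concentrations (1.25, 5, 10, 20, 40 µM), each in five replicates. Absorbance was read at 450 nm. IC50 came from dose-response curves, as the mean of at least three separate experiments.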

NAMALVA = test: Antiproliferative activity against human NAMALWA cells after 72 hrs by CCK-8 assay; type: functional, cell-based; outline: as §1
[2] = target: Tyrosine-protein kinase BTK (Homo sapiens, UniProt Q06187); test: Inhibition of recombinant full-length N-terminal His-tagged human BTK expressed in baculovirus infected Sf9 insect cells using Poly(4:1 Glu,Tyr) peptide substrate incubated for 60 mins by ADP-Glo luminescence assay
[3] = target: T1, Tyrosine-protein kinase JAK3 (Homo sapiens, UniProt P52333); test: Inhibition of recombinant N-terminal GST-tagged human JAK3 (781 to end residues) expressed in baculovirus infected Sf9 insect cells using Poly(4:1 Glu,Tyr) peptide substrate incubated for 60 mins by ADP-Glo luminescence assay
T1 sequence (P52333 whole entry): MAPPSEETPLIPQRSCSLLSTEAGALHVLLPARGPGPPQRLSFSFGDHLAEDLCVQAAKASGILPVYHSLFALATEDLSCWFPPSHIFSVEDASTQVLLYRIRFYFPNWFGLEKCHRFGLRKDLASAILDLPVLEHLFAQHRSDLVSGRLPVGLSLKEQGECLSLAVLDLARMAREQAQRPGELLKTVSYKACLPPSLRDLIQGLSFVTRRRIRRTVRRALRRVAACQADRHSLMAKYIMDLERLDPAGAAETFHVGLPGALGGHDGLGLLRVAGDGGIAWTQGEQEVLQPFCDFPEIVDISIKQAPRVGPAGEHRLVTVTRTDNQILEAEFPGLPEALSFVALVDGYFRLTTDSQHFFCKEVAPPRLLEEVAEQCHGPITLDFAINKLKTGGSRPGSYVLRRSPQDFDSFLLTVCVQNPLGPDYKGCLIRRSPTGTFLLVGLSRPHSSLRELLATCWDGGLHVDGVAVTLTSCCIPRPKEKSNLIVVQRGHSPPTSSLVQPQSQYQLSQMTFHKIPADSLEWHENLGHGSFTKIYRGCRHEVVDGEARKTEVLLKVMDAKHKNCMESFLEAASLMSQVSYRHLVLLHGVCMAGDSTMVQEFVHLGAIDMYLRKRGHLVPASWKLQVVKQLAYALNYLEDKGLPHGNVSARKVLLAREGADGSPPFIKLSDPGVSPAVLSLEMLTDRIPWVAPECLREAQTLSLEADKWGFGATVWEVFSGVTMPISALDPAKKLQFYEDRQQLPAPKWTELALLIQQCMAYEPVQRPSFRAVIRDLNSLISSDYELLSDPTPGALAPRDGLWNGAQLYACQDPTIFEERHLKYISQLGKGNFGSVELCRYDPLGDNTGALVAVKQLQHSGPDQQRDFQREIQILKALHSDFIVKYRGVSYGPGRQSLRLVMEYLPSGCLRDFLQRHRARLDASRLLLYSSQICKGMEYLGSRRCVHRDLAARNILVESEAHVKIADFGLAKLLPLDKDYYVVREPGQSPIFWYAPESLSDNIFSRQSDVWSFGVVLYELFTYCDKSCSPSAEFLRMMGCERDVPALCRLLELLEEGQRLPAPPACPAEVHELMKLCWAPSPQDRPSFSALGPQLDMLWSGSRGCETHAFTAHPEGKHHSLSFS
Outline: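 ADP-Glo luminescent kinase assay. The kinase reaction ran 60 min at room temperature in 1× kinase buffer. ADP-Glo reagent was added to stop the reaction and deplete ATP, followed by 40 min at room temperature. Detection reagent then converted ADP to ATP for a luciferase readout, followed by 30 min at room temperature. Luminescence was integrated over 0.5–1 s, and IC50 came from curve fitting.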

Ramos [4] = test: Induction of apoptosis in human Ramos cells assessed as total apoptosis rate at 10 uM after 72 hrs by Annexin V-FITC/propidium iodide staining based flow cytometry relative to control
Ramos [5] = test: Induction of apoptosis in human Ramos cells assessed as viable cells at 10 uM after 72 hrs by Annexin V-FITC/propidium iodide staining based flow cytometry (reference value: 98.7%); type: functional; conditions: read-out: Activity
Ramos [6] = test: Induction of apoptosis in human Ramos cells assessed as early apoptotic cells at 10 uM after 72 hrs by Annexin V-FITC/propidium iodide staining based flow cytometry (reference value: 0.0%); type: functional
PBMC = test: Cytotoxicity against human PBMCs assessed as induction of morphological changes at <10 uM after 24 hrs by AO/PI staining-based phase contrast microscopy; type: cell-based
Ramos [7] = test: Induction of apoptosis in human Ramos cells assessed as necrotic cells at 10 uM after 72 hrs by Annexin V-FITC/propidium iodide staining based flow cytometry (reference value: 0.7%); type: functional
Ramos [8] = test: Induction of apoptosis in human Ramos cells assessed as late apoptotic cells at 10 uM after 72 hrs by Annexin V-FITC/propidium iodide staining based flow cytometry (reference value: 0.5%); type: functional

Chain of Tyrosine-protein kinase BTK (Q06187 whole entry): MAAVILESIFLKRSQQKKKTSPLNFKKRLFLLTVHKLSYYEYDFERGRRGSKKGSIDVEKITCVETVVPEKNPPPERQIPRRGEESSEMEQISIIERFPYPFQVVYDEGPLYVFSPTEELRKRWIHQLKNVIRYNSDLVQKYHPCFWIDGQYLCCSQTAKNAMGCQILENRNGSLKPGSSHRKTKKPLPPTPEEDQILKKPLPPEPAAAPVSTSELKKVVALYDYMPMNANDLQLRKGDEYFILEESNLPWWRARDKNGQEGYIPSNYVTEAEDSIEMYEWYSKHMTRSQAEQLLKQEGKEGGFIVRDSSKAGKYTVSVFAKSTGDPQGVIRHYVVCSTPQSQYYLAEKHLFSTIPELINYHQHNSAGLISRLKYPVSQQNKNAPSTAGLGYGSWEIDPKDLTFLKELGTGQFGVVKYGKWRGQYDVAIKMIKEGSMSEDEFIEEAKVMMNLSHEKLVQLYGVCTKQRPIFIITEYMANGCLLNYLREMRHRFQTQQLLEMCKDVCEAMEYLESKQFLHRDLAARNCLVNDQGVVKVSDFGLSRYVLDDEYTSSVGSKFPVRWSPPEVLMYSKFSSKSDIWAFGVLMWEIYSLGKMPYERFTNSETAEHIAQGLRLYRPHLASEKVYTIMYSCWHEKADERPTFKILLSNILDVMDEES

Compound `C=CC(=O)Nc1cccc(Nc2nc(Nc3ccc(OCC(=O)N4CCOCC4)c(OC)c3)ncc2F)c1` has an IC50 (Ramos [1]) of over 40 µM, an IC50 (Raji) of 11.2 µM and an IC50 (NAMALVA) of 15 µM. For the same compound, the IC50 [2] was 0.0171 µM and the IC50 [3] was 0.0112 µM.

`C=CC(=O)Nc1cccc(Nc2nc(Nc3ccc(OCCCN4CCOCC4)c(Cl)c3)ncc2Cl)c1` was tested, and the IC50 (Ramos [1]) was 2 µM, the IC50 (Raji) was 22.5 µM and the IC50 (NAMALVA) was 19.4 µM. For the same compound, the IC50 [2] was 0.0007 µM and the IC50 [3] was 0.00106 µM.

In the case of `C=CC(=O)Nc1cccc(Nc2nc(Nc3ccc(OC)c(OCCCN4CCOCC4)c3)ncc2F)c1`, the IC50 (Ramos [1]) is reported as 11.3 µM, the IC50 (Raji) is reported as 13.9 µM and the IC50 (NAMALVA) is reported as 3.17 µM. For the same compound, the IC50 [2] was 0.0007 µM and the IC50 [3] was 0.00095 µM.

For `C=CC(=O)Nc1cccc(Nc2nc(Nc3ccc(OCCCN4CCOCC4)c(OC)c3)ncc2Cl)c1`, the IC50 (Ramos [1]) was 2.49 µM, the IC50 (Raji) was 5.92 µM and the IC50 (NAMALVA) was 14.4 µM. The IC50 [2] was 0.0313 µM and the IC50 [3] was 0.00677 µM.

With `C=CC(=O)Nc1cccc(Nc2nc(Nc3ccc(OCCCN4CCN(CC)CC4)cc3C)ncc2Cl)c1` the IC50 (Ramos [1]) was 14.4 µM, the IC50 (Raji) was 35.3 µM and the IC50 (NAMALVA) was 35.2 µM. The IC50 [2] was over 0.1 µM and the IC50 [3] was over 0.1 µM.

With `C=CC(=O)Nc1cccc(Nc2nc(Nc3ccc(OCCCN4CCN(CC)CC4)c(Cl)c3)ncc2Cl)c1` the IC50 (Ramos [1]) was 5.72 µM, the IC50 (Raji) was 11.4 µM and the IC50 (NAMALVA) was 2.41 µM. For the same compound, the IC50 [2] was 0.0005 µM and the IC50 [3] was 0.00091 µM.

Compound `C=CC(=O)Nc1cccc(Nc2nc(Nc3ccc(OCCCN4CCN(C)CC4)cc3C)ncc2Cl)c1` has an IC50 (Ramos [1]) of 22.6 µM, an IC50 (Raji) of 25 µM and an IC50 (NAMALVA) of 24.6 µM. For the same compound, the IC50 [2] was 0.0817 µM and the IC50 [3] was 0.0911 µM.

Compound `C=CC(=O)N1CCC[C@@H](n2nc(-c3ccc(Oc4ccccc4)cc3)c3c(N)ncnc32)C1` [IBRUTINIB] has an Activity (Ramos [4]) of 47.9%, an IC50 (Ramos [1]) of 6.62 µM and an IC50 (Raji) of 20.9 µM. It also gave a viability at 10 µM (Ramos [5]) of 52%, an IC50 (NAMALVA) of 10.5 µM and an Activity (Ramos [6]) of 37%. It also gave an Activity (PBMC) of 50% and an Activity (Ramos [7]) of 0.1%.

Compound `C=CC(=O)Nc1cccc(Nc2nc(Nc3ccc(OC)c(OCCCN4CCOCC4)c3)ncc2Cl)c1` has an IC50 (Ramos [1]) of 7.31 µM, an IC50 (Raji) of 3.86 µM and an IC50 (NAMALVA) of 5.17 µM. It also gave an IC50 [2] of 0.0008 µM and an IC50 [3] of 0.00069 µM.

With `C=CC(=O)Nc1cccc(Nc2nc(Nc3ccc(OCCCN4CCOCC4)cc3C)ncc2Cl)c1` the IC50 (Ramos [1]) was 18.7 µM, the IC50 (Raji) was 25.5 µM and the IC50 (NAMALVA) was 28 µM. It also gave an IC50 [2] of 0.0893 µM and an IC50 [3] of over 0.1 µM.

`C=CC(=O)Nc1cccc(Nc2nc(Nc3ccc(OCCOC)cc3)ncc2F)c1` [SPEBRUTINIB] showed an Activity (Ramos [4]) of 41.5%, an Activity (Ramos [8]) of 20.4% and an IC50 (Ramos [1]) of 14.2 µM. The IC50 (Raji) was 25.3 µM, the viability at 10 µM (Ramos [5]) was 54.2% and the IC50 (NAMALVA) was 3.42 µM. It also gave an IC50 [3] of 0.0225 µM, an Activity (Ramos [6]) of 21.1% and an Activity (Ramos [7]) of 4.3%.

With `C=CC(=O)Nc1cccc(Nc2nc(Nc3ccc(OCC(=O)N4CCOCC4)cc3)ncc2Cl)c1` the IC50 (Ramos [1]) was 25.6 µM, the IC50 (Raji) was 5.68 µM and the IC50 (NAMALVA) was 4.42 µM. It also gave an IC50 [2] of 0.001 µM and an IC50 [3] of 0.00139 µM.

`C=CC(=O)Nc1cccc(Nc2nc(Nc3ccc(OCC(=O)N4CCOCC4)c(OC)c3)ncc2Cl)c1` was tested, and the IC50 (Ramos [1]) was over 40 µM, the IC50 (Raji) was 22.5 µM and the IC50 (NAMALVA) was 17.2 µM. For the same compound, the IC50 [2] was 0.0105 µM and the IC50 [3] was 0.0216 µM.

For `C=CC(=O)Nc1cccc(Nc2nc(Nc3ccc(OCCCN4CCN(CC)CC4)cc3C)ncc2F)c1`, the IC50 (Ramos [1]) was 18.5 µM, the IC50 (Raji) was 26 µM and the IC50 (NAMALVA) was 26.6 µM. The IC50 [2] was 0.09 µM and the IC50 [3] was over 0.1 µM.
